ChEMBL document CHEMBL5705904 (N Engl J Med, 2016)

How the values were obtained:
[1] = Apparent oral clearance in human at 100 mg, po BID administered for 8 days by LC-MS/MS analysis; assay type: ADME, organism-based; details: in vivo, time 8 day
Outline: (§1)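 Steady-state plasma sampling on cycle 1 day 8 in patients, predose and 0.25, 0.5, 0.75, 1, 2, 4 and 6 h post-dose, into lithium heparin. Plasma was stored at -80°C. Drug was quantified by validated LC-MS/MS against a stable labeled internal standard, using only values at or above LLOQ and nominal sampling times.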

[2] = AUC(0 to 6 hrs) in human at 175 mg, po administered for 8 days by LC-MS/MS analysis; assay type: ADME, organism-based; details: in vivo, time 8 day; outline: as §1
[3] = AUC(0 to 12 hrs) in human at 400 mg, po administered for 8 days by LC-MS/MS analysis; assay type: ADME, organism-based; details: in vivo, time 8 day; outline: as §1
[4] = target: Tyrosine-protein kinase Blk (Homo sapiens, UniProt P51451); assay: Inhibition of recombinant BLK (unknown origin) preincubated for 1 hr in presence of ATP by Z-Lyte assay
Tyrosine-protein kinase Blk, sequence (P51451 whole entry): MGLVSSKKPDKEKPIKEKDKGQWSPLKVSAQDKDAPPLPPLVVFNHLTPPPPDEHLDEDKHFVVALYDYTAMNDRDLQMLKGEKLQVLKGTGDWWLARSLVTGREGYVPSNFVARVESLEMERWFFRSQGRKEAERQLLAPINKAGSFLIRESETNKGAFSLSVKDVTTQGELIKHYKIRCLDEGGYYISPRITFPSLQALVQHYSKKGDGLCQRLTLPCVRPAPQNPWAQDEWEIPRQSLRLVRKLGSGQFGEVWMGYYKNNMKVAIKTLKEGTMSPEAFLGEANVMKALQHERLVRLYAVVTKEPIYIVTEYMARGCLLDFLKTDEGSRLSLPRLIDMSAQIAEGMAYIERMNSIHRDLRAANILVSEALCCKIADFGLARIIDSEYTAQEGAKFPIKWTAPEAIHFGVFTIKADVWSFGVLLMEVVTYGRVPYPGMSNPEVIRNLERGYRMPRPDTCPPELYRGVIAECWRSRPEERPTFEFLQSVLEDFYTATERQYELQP
Outline: (§2)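 Recombinant kinase activity was measured by Z'-LYTE with ATP at each enzyme's Km. Inhibitor came from a 10 mM DMSO stock and was tested at 10 concentrations. Compound was preincubated with kinase for 1 h before ATP addition started the reaction, for about 2 h total compound-kinase exposure. IC50 is from 2–3 independent experiments.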

[5] = Half life in human at 400 mg, po administered for 8 days by LC-MS/MS analysis; assay type: ADME, organism-based; details: in vivo, time 8 day; outline: as §1
[6] = AUC(0 to 6 hrs) in human at 400 mg, po administered for 8 days by LC-MS/MS analysis; assay type: ADME, organism-based; details: in vivo, time 8 day; outline: as §1
[7] = AUC(0 to 6 hrs) in human at 100 mg, po administered for 8 days by LC-MS/MS analysis; assay type: ADME, organism-based; details: in vivo, time 8 day; outline: as §1
[8] = target: T1, Tyrosine-protein kinase TXK (Homo sapiens, UniProt P42681); assay: Inhibition of recombinant TXK (unknown origin) preincubated for 1 hr in presence of ATP by Z-Lyte assay
T1 sequence (P42681 whole entry): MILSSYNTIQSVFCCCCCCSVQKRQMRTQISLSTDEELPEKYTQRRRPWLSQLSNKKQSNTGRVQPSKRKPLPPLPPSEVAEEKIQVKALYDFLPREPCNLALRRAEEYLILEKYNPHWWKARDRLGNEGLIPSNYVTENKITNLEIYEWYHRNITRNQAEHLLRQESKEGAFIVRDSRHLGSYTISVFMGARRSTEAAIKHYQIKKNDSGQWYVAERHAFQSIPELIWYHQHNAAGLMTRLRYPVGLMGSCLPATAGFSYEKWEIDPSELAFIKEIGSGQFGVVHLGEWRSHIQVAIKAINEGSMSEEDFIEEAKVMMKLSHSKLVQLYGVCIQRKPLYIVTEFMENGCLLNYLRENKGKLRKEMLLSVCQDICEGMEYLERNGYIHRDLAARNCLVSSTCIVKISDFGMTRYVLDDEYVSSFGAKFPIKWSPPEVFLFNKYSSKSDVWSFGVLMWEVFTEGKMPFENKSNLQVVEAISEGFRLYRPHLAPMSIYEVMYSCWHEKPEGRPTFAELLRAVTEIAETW

[9] = Terminal elimination half life in human at 400 mg, po administered for 8 days by LC-MS/MS analysis; assay type: ADME, organism-based; details: in vivo, time 8 day, read-out: LambdaZ (converted)
[10] = Cmax in human at 250 mg, po administered for 8 days by LC-MS/MS analysis; assay type: ADME, organism-based; details: in vivo, time 8 day; outline: as §1
[11] = Apparent oral clearance in human at 400 mg, po administered for 8 days by LC-MS/MS analysis; assay type: ADME, organism-based; details: in vivo, time 8 day; outline: as §1
[12] = Cmax in human at 400 mg, po administered for 8 days by LC-MS/MS analysis; assay type: ADME, organism-based; details: in vivo, time 8 day; outline: as §1
[13] = target: Tyrosine-protein kinase HCK (Homo sapiens, UniProt P08631); assay: Inhibition of recombinant HCK (unknown origin) preincubated for 1 hr in presence of ATP by Z-Lyte assay; outline: as §2
Tyrosine-protein kinase HCK, sequence (P08631 whole entry): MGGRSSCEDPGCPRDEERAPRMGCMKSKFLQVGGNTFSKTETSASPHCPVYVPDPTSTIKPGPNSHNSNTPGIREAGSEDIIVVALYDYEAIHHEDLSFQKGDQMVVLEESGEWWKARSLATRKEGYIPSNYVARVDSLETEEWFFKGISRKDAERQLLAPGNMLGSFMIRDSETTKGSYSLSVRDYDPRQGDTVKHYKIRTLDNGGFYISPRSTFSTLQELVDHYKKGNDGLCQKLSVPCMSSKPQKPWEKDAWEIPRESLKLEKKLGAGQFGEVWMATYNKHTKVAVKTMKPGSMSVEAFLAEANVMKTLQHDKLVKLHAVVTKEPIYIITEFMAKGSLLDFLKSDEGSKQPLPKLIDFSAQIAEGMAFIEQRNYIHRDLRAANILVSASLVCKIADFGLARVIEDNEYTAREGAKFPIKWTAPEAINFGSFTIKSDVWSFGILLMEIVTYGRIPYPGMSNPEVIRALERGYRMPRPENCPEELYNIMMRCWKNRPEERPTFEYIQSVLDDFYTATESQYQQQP

[14] = target: Tyrosine-protein kinase Fgr (Homo sapiens, UniProt P09769); assay: Inhibition of recombinant FGR (unknown origin) preincubated for 1 hr in presence of ATP by Z-Lyte assay; outline: as §2
Tyrosine-protein kinase Fgr, sequence (P09769 whole entry): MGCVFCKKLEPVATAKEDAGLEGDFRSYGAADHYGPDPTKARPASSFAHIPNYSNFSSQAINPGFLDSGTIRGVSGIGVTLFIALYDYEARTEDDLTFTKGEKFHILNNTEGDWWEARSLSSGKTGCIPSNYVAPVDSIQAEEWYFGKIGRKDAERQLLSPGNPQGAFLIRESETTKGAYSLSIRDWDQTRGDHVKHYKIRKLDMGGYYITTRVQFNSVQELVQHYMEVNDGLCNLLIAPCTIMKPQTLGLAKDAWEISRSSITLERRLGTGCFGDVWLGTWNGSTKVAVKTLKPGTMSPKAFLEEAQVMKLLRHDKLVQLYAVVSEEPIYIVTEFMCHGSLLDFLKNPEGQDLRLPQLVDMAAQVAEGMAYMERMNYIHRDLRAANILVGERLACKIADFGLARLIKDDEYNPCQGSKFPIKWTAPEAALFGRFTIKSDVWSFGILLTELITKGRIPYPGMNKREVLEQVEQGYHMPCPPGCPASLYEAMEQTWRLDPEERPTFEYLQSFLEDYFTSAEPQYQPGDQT

[15] = AUC(0 to 12 hrs) in human at 100 mg, po BID administered for 8 days by LC-MS/MS analysis; assay type: ADME, organism-based; details: in vivo, time 8 day; outline: as §1
[16] = Tmax in human at 100 mg, po administered for 8 days by LC-MS/MS analysis; assay type: ADME, organism-based; details: in vivo, time 8 day
Outline: (§3)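 Patient plasma sampled on cycle 1 day 8 at predose and 0.25, 0.5, 0.75, 1, 2, 4 and 6 h post-dose, in lithium heparin. […] Tmax read directly from each individual's data; summarized descriptively.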

[17] = AUC(0 to 24 hrs) in human at 100 mg, po administered for 8 days by LC-MS/MS analysis; assay type: ADME, organism-based; details: in vivo, time 8 day; outline: as §1
[18] = Half life in human at 100 mg, po administered for 8 days by LC-MS/MS analysis; assay type: ADME, organism-based; details: in vivo, time 8 day; outline: as §1
[19] = Cmax in human at 100 mg, po administered for 8 days by LC-MS/MS analysis; assay type: ADME, organism-based; details: in vivo, time 8 day; outline: as §1
[20] = Apparent volume of distribution during terminal phase in human at 250 mg, po administered for 8 days by LC-MS/MS analysis; assay type: ADME, organism-based; details: in vivo, time 8 day, read-out: Vz/F; outline: as §1
[21] = Half life in human at 250 mg, po administered for 8 days by LC-MS/MS analysis; assay type: ADME, organism-based; details: in vivo, time 8 day; outline: as §1
[22] = AUC(0 to infinity) in human at 100 mg, po BID administered for 8 days by LC-MS/MS analysis; assay type: ADME, organism-based; details: in vivo, time 8 day; outline: as §1
[23] = Terminal elimination half life in human at 250 mg, po administered for 8 days by LC-MS/MS analysis; assay type: ADME, organism-based; details: in vivo, time 8 day, read-out: LambdaZ (converted)
[24] = Apparent volume of distribution during terminal phase in human at 100 mg, po BID administered for 8 days by LC-MS/MS analysis; assay type: ADME, organism-based; details: in vivo, time 8 day, read-out: Vz/F; outline: as §1
[25] = target: Tyrosine-protein kinase Lck (Homo sapiens, UniProt P06239); assay: Inhibition of recombinant LCK (unknown origin) preincubated for 1 hr […] by Z-Lyte assay; outline: as §2
Tyrosine-protein kinase Lck, sequence (P06239 whole entry): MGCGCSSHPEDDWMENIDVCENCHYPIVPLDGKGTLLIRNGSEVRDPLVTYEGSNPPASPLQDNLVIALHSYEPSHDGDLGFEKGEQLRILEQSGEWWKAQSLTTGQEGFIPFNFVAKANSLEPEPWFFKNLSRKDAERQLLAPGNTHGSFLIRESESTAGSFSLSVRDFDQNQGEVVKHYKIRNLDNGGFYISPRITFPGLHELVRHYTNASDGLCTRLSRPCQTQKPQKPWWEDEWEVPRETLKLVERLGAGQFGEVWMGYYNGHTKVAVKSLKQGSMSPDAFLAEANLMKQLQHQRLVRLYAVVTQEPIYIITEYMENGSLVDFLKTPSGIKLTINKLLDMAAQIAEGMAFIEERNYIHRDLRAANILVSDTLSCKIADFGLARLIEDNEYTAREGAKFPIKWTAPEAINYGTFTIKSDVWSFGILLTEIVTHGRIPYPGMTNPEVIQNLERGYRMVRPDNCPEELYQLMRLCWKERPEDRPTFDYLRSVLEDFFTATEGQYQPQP

[26] = Tmax in human at 400 mg, po administered for 8 days by LC-MS/MS analysis; assay type: ADME, organism-based; details: in vivo, time 8 day; outline: as §3
[27] = Apparent volume of distribution during terminal phase in human at 400 mg, po administered for 8 days by LC-MS/MS analysis; assay type: ADME, organism-based; details: in vivo, time 8 day, read-out: Vz/F; outline: as §1
[28] = Tmax in human at 250 mg, po administered for 8 days by LC-MS/MS analysis; assay type: ADME, organism-based; details: in vivo, time 8 day; outline: as §3
[29] = Half life in human at 175 mg, po administered for 8 days by LC-MS/MS analysis; assay type: ADME, organism-based; details: in vivo, time 8 day; outline: as §1
[30] = Apparent oral clearance in human at 100 mg, po administered for 8 days by LC-MS/MS analysis; assay type: ADME, organism-based; details: in vivo, time 8 day; outline: as §1
[31] = Cmax in human at 100 mg, po BID administered for 8 days by LC-MS/MS analysis; assay type: ADME, organism-based; details: in vivo, time 8 day; outline: as §1

CL/F [1]: 2750 mL/min
AUC at 192 h [2]: 1140 ng·h/mL
AUC at 192 h [3]: 1850 ng·h/mL
IC50 [4]: > 1000 nM
half-life [5]: 1.39 h
AUC at 192 h [6]: 1730 ng·h/mL
AUC at 192 h [7]: 584 ng·h/mL
IC50 [8]: 368 nM
k el at 192 h [9]: 0.000161 s⁻¹
Cmax [10]: 1350 ng/mL
CL/F [11]: 5200 mL/min
Cmax [12]: 902 ng/mL
IC50 [13]: > 1000 nM
IC50 [14]: > 1000 nM
AUC at 192 h [15]: 926 ng·h/mL
Tmax [16]: 0.81 h
AUC at 192 h [17]: 603 ng·h/mL
half-life [18]: 1.16 h
Cmax [19]: 529 ng/mL
Vd/F [20]: 179 L
half-life [21]: 0.941 h
AUC(0-inf) [22]: 927 ng·h/mL
k el at 192 h [23]: 0.000206 s⁻¹
Vd/F [24]: 361 L
IC50 [25]: > 1000 nM
Tmax [26]: 0.92 h
Vd/F [27]: 677 L
Tmax [28]: 1.1 h
half-life [29]: 1.02 h
CL/F [30]: 3000 mL/min
Cmax [31]: 827 ng/mL
Compound: CC#CC(=O)N1CCC[C@H]1c1nc(-c2ccc(C(=O)Nc3ccccn3)cc2)c2c(N)nccn12 [ACALABRUTINIB]
